The source of these data is ChEMBL document CHEMBL1154253, “Synthesis and serotonin transporter activity of sulphur-substituted alpha-alkyl phenethylamines as a new class of anticancer agents” (Eur J Med Chem, 2009).

SMILES strings stand for the structures. Converted amounts (≈) assume the structure as drawn. The source made the active and inactive calls. No cut-off for these calls is given here.

The target in data set [1] is Sodium-dependent serotonin transporter (Rattus norvegicus, UniProt P31652). Description: Inhibition of [3H]5-HT reuptake at rat SERT expressed in HEK293 cells after 2 mins by liquid scintillation counting. Format: cell-based.
Sequence of Sodium-dependent serotonin transporter (Rattus norvegicus, UniProt P31652) (P31652 whole entry): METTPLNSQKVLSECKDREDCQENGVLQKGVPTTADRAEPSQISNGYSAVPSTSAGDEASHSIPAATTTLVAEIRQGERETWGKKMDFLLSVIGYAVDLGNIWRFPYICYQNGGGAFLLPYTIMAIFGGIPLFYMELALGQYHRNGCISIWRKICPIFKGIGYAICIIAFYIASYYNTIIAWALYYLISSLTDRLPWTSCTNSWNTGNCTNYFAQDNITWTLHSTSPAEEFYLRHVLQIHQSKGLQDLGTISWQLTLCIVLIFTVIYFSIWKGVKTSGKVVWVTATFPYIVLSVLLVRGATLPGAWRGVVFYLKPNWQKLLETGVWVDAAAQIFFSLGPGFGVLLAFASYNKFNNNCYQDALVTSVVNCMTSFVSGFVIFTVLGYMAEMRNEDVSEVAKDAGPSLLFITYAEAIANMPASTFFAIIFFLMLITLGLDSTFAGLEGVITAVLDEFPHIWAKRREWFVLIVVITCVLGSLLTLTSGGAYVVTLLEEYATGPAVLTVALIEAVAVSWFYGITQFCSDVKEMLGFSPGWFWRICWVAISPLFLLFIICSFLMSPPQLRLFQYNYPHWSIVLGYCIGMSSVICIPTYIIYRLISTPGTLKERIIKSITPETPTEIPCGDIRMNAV
The test system of data set [2] is HEK293. Description: Cytotoxicity against human HEK293 cells after 48 hrs by neutral red assay. It counts as cell-based. To be noted: HEK293, 48 h, read-out: pEC50 (converted). Put shortly: (§1)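 Neutral Red uptake: 5 × 10⁴ cells/well grown 24–36 h to sub-confluence, then treated 48 h. Cells incubated 3 ± 1 h with NR dye, washed and solubilised in 50% ethanol–1% acetic acid, and absorbance read at 540 nm (690 nm background). Viability given as % of vehicle-treated cells. pEC50 obtained by sigmoidal regression (Hill slope 1) using 4 concentrations in triplicate on two independent days. SERT-line values compared with parental HEK293 by two-way ANOVA with Bonferroni test. Sodium azide 30 mM and Triton-X 2% as positive controls.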

The subject of data set [3] is SH-SY5Y. Description: Cytotoxicity against human SH-SY5Y cells after 48 hrs by neutral red assay. Format: functional, cell-based.
Data set [4] deals with T1, Sodium-dependent serotonin transporter (Homo sapiens, UniProt P31645). Description: Inhibition of [3H]5-HT uptake at SERT.
Target sequence in this assay (P31645 whole entry): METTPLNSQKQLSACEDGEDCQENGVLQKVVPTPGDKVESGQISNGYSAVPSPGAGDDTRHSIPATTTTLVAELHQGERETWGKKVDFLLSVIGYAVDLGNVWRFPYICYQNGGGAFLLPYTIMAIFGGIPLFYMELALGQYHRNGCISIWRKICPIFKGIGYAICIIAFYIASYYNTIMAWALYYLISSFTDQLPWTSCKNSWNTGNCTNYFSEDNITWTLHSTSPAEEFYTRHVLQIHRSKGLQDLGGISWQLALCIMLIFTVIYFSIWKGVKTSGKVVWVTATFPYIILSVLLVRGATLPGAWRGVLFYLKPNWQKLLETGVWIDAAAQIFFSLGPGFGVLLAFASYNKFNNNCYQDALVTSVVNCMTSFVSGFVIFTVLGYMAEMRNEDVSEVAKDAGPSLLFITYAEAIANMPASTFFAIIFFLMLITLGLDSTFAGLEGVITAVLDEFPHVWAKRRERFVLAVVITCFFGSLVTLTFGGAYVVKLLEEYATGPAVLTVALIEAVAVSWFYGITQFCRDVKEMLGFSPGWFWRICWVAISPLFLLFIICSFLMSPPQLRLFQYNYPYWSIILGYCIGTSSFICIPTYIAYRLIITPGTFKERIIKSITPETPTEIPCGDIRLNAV
Data set [5] concerns the target Sodium-dependent noradrenaline transporter (Homo sapiens, UniProt P23975). Description: Inhibition of human noradrenaline transporter.
The target in data set [6] is Sodium-dependent dopamine transporter (Homo sapiens, UniProt Q01959). Description: Inhibition of human dopamine transporter.
Sequence of Sodium-dependent dopamine transporter (Q01959 whole entry): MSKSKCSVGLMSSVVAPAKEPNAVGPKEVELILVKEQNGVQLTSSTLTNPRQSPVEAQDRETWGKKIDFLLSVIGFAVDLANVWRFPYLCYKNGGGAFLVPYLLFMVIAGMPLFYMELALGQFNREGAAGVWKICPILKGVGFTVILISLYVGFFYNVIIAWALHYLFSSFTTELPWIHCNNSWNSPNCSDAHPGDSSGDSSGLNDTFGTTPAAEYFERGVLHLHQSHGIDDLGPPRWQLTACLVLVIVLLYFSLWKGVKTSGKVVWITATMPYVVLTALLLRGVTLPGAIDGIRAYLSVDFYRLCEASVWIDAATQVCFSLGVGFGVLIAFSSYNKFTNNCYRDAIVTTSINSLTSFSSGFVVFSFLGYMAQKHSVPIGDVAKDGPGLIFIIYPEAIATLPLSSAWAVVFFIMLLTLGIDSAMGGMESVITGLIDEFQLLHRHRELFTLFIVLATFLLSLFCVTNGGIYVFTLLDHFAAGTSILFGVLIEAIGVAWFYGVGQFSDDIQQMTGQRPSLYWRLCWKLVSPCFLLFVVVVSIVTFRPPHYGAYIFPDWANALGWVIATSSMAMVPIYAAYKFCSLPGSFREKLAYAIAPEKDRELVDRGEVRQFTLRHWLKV
For data set [7], the system named is HEK293. Description: Cytotoxicity against human HEK293 cells at 1 uM after 48 hrs by neutral red assay. It counts as cell-based. To be noted: hek293, 48 h. In short, it runs like this: as §1
In data set [8] the target is T1, Sodium-dependent serotonin transporter. Description: Induction of human SERT-dependent cytotoxicity in SERT expressing HEK293 cells at 1 uM after 48 hrs by neutral red assay. It counts as cell-based. Put shortly:
as §1
Target sequence in this assay (P31645 whole entry, looked up): as the sequence (P31645 whole entry) above

Data set [9] shares this target. Description: Inhibition of [3H]5-HT uptake at human SERT expressed in HEK293 cells after 10 mins by scintillation counting. It counts as cell-based.
Target sequence in this assay (P31645 whole entry): as above
For data set [10], the species on record is Rattus norvegicus. Description: Selectivity ratio of IC50 for DAT in rat brain synaptosome to IC50 for SERT in rat brain synaptosome. Format: tissue-based.
Data set [11] is filed under the species Rattus norvegicus. Description: Selectivity ratio of IC50 for NET in rat brain synaptosome to IC50 for SERT in rat brain synaptosome. Format: tissue-based.
Data set [12] addresses Sodium-dependent serotonin transporter (Rattus norvegicus) (UniProt P31652). Description: Inhibition of [3H]5-HT reuptake at rat SERT expressed in HEK293 cells at 100 uM after 2 mins by liquid scintillation counting. Format: cell-based.
In data set [13] the test system is DG-75. Description: Antiproliferative activity against human DG75 cells after 24 to 72 hrs by alamar blue assay. Format: functional, cell-based. In short, it runs like this: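 Cells seeded at 1–5 × 10⁴ per well and exposed to compound for the stated time. Alamar Blue was then added, followed by 4–6 h incubation at 37 °C in the dark. Fluorescence was read at excitation 544 nm and emission 590 nm. Medium-plus-dye background was subtracted, and untreated cells were set as 100% viability. Readings were in triplicate on two independent days.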

The nature of data set [14]: Antiproliferative activity against human MUTU-I cells after 24 hrs by alamar blue assay.
Data set [15] concerns HL-60. Description: Antiproliferative activity against human HL60 cells after 24 hrs by alamar blue assay. Format: functional, cell-based. As to conditions: HL-60, 24 h.

Sequence of Sodium-dependent noradrenaline transporter (P23975 whole entry): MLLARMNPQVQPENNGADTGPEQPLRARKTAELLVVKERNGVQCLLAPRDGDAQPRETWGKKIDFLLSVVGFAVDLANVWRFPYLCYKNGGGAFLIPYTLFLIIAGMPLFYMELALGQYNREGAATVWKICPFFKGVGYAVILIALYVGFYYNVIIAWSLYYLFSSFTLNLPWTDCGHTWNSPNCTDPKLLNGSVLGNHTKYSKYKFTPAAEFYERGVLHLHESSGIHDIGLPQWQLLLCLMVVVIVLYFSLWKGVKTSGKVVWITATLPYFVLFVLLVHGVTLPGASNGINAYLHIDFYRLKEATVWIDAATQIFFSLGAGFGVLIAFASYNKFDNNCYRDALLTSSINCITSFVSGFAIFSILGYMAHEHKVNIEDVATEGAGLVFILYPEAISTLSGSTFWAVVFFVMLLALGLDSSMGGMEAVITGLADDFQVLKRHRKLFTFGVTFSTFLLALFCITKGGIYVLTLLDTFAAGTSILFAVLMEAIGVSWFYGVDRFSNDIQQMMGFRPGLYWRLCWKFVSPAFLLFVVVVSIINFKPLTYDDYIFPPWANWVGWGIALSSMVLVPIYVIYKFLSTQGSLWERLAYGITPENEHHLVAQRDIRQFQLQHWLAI
Sequence of Sodium-dependent serotonin transporter (Rattus norvegicus) (P31652 whole entry): as the sequence (P31652 whole entry) above

As to `C=CCNC(C)Cc1ccc(SC)cc1` (stereo not drawn), the IC50 in data set [1] was found to be 0.524 µM. Moreover, the figures for the EC50 in [2] and in [3] (read-out: pEC50 (converted)) were 15.5 µM and 123 µM, respectively.
For the compound `CCC(N)Cc1ccc(SC)cc1` (stereo not drawn), in data set [1], the IC50 is 0.611 µM. Also, the EC50 is 14.8 µM in [2] and 437 µM in data set [3] (read-out: pEC50 (converted)).
As for `CSc1ccc(CC(C)NC2CC2)cc1` (stereo not drawn), in data set [1], it took 0.702 µM to reach half-maximal inhibition (IC50). The EC50 was 18.6 µM in data set [2] and 372 µM in data set [3] (read-out: pEC50 (converted)).
Consider `CNC(C)Cc1ccc2c(c1)OCO2` (stereo not drawn) [MIDOMAFETAMINE], for which the IC50 in data set [1] was determined as 1.06 µM; in data set [4], 0.425 µM; in [5], 0.405 µM; in data set [6], 1.44 µM. Besides, the results for the EC50 in [2] and in [3] (read-out: pEC50 (converted)) were 245 µM and > 10000 µM, respectively.
`CCSc1ccc(CC(CC)NO)cc1` (stereo not drawn) came in with an IC50 in data set [1] of 1.45 µM. Besides, the EC50 was 11.5 µM in data set [2] and 1820 µM in data set [3] (read-out: pEC50 (converted)).
Regarding `COc1ccc(CC(C)N)cc1` (stereo not drawn) [PARA-METHOXYAMPHETAMINE], in [1], 0.173 µM corresponded to half-maximal inhibition (IC50). In addition, the values for the EC50 in [2] and in data set [3] (read-out: pEC50 (converted)) were 457 µM and > 10000 µM, respectively.
Consider `C#CCNC(CC)Cc1ccc(SC)cc1` (stereo not drawn), for which the IC50 in [1] was 0.399 µM. Besides, the EC50 in data set [2] is 20.4 µM; in data set [3] (read-out: pEC50 (converted)), 394 µM.
In data set [1], `CCNC(C)Cc1ccc(SCC)cc1` (stereo not drawn) came in with an IC50 of 0.478 µM. The EC50 in [2] is 6.31 µM; in data set [3] (read-out: pEC50 (converted)), 302 µM.
The matching figures for `CCSc1ccc(CC(C)N(C)O)cc1` (stereo not drawn): 1.57 µM, 12.3 µM and 43.7 µM.
In turn, `CSc1ccc(CC(C)N(C)O)cc1` (stereo not drawn) came in with an IC50 in data set [1] of 1.87 µM. Also, the EC50 was 24 µM in data set [2] and 229 µM in data set [3] (read-out: pEC50 (converted)).
`CCNC(C)Cc1ccc(SC)cc1` (stereo not drawn) gave a 50% inhibitory concentration (IC50) in [1] of 0.963 µM. The values for the EC50 in [2] and in data set [3] (read-out: pEC50 (converted)) were 16.2 µM and 1860 µM, respectively.
As for `CSc1ccc(CC(C)N)cc1` (stereo not drawn) [4-METHYLTHIOAMPHETAMINE], the IC50 in data set [1] amounted to 0.207 µM; in data set [4] it was 0.074 µM; in data set [5], 2.38 µM; in data set [6] it was 3.07 µM. Moreover, the EC50 in data set [2] is 18.6 µM; in data set [3] (read-out: EC50), 1 µM; in data set [3] (read-out: pEC50 (converted)) it was 608 µM. For the same compound, the Activity result in data set [7] is “Toxic”. Besides, the result in data set [8] was Active. In data set [9], this compound gave a Ki of 0.45 µM. Besides, the Ratio IC50 in data set [10] is 3070; in [11], 2370.
`CCNC(CC)Cc1ccc(SCC)cc1` (stereo not drawn) gave a concentration for half-maximal inhibition (IC50) in data set [1] of 1.8 µM. Moreover, the EC50 was 251 µM in data set [2] and 245 µM in [3] (read-out: pEC50 (converted)).
Turning to `CC(N)Cc1ccc(SC(C)(C)C)cc1` (stereo not drawn), the EC50 in [2] was 7.24 µM; in data set [3] (read-out: EC50), 1 µM; in [3] (read-out: pEC50 (converted)) it was 20.4 µM. In data set [12], this compound gave an inhibition of 100%.
Compound `CCC(Cc1ccc(SC)cc1)NCCOC` (stereo not drawn) gave an IC50 in data set [1] of 2.82 µM. Besides, the figures for the EC50 in data set [2] and in data set [3] (read-out: pEC50 (converted)) were 16.2 µM and 3890 µM, respectively.
Compound `CSc1ccc(CC(C)NO)cc1` (stereo not drawn) had an IC50 in data set [1] of 0.436 µM. Moreover, the EC50 is 38 µM in [2] and 575 µM in data set [3] (read-out: pEC50 (converted)).
For the compound `CCC(Cc1ccc(SC)cc1)NC1CC1` (stereo not drawn), inhibition in data set [1] was half-maximal at 0.872 µM (IC50). Further, the results for the EC50 in data set [2] and in data set [3] (read-out: pEC50 (converted)) were 10.7 µM and > 10000 µM, respectively.
`CC(N)Cc1ccc2c(c1)OCO2` (stereo not drawn) [TENAMFETAMINE]: the IC50 in data set [1] was found to be 0.996 µM; in data set [5] it was 0.266 µM; in data set [6], 0.89 µM. The values for the EC50 in data set [2] and in data set [3] (read-out: pEC50 (converted)) were 324 µM and > 10000 µM, respectively.
With `CCSc1ccc(CC(N)CC)cc1` (stereo not drawn), half-maximal inhibition in [1] (IC50) was put at 1.29 µM. The EC50 was 5.13 µM in data set [2] and 53.7 µM in data set [3] (read-out: pEC50 (converted)).
`CC(=O)O[C@H]1C(=O)[C@@]2(C)[C@H]([C@H](OC(=O)c3ccccc3)[C@]3(O)C[C@H](OC(=O)[C@H](O)[C@@H](NC(=O)c4ccccc4)c4ccccc4)C(C)=C1C3(C)C)[C@]1(OC(C)=O)CO[C@@H]1C[C@@H]2O` [PACLITAXEL]: the IC50 in data set [13] was found to be 0.01 µM; in data set [14] it was 0.01 µM; in [15], 4 ng/mL (≈ 4.68 nM).
Regarding `COCCNC(C)Cc1ccc(SC)cc1` (stereo not drawn), the IC50 in data set [1] worked out at 3.58 µM. For the same compound, the EC50 was 22.9 µM in data set [2] and 1350 µM in data set [3] (read-out: pEC50 (converted)).
